From PMC3205972 (Journal of medicinal chemistry, 2009)
Read-outs that look alike come from different tables or passages of the source. Blank lines part the entries; values can stand above or below the compound they belong to.

Tests used:
[1] = test system: Normal Cell Lines (Wi38, WS1, NHDF); assay: MTT colorimetric assay, mean over three normal cell lines; assay type: cell-based; conditions: read-out: IC50 In Vitro Growth Inhibitory Values, Normal Cell Lines, Mean ± SEM
[2] = test system: cancer versus normal cell lines; assay: In vitro therapeutic ratio, cancer versus normal cell lines; assay type: cell-based
In short: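 MTT colorimetric growth assay on human cancer and normal cell lines. Cells were plated for 24 h at 10,000 to 40,000 cells/mL, depending on cell type, then cultured 72 h with or without test compound. Formazan from mitochondrial MTT reduction was read at 570 nm (reference 630 nm), in sextuplicate. The ratio compares MTT growth-inhibitory IC50 between normal and cancer cells.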

U373 GBM cells [3] = assay: Quantitative videomicroscopy: cell growth; assay type: cell-based, human; conditions: 5 μM, 72 h
A549 NSCLC cells [4] = assay: Quantitative videomicroscopy: cell growth; assay type: cell-based, human; conditions: 5 μM, 72 h
A549 NSCLC cells [5] = assay: Soft-agar colony formation, anchorage-independent culture; assay type: cell-based, human; conditions: between 0.5 (p < 0.05) and 5 (p < 0.01) μM, 38 days
U373 GBM cells [6] = assay: Actin cytoskeleton organization by computer-assisted fluorescence microscopy; assay type: cell-based, human; conditions: 5 μM for 6 hrs
U373 GBM cells [7] = assay: Flow cytometry, annexin V / propidium iodide staining; assay type: cell-based, human; conditions: 72 hrs
healthy mice = assay: Chronic maximal tolerated dose in healthy mice; assay type: in vivo, mouse; conditions: i.v. 5, 10, 20, 40 and 80 mg/kg once a day during 5 consecutive days; 28 days
CYP3A4 = conditions: cited from earlier work
SKMEL-28 melanoma cells = assay: MTT colorimetric assay, in vitro growth inhibition; assay type: cell-based, human
[8] = test system: A549 non-small-cell-lung cancer (NSCLC) cells; assay: MTT colorimetric assay, in vitro growth inhibition; assay type: cell-based, human
[9] = test system: OE21 esophageal cancer cells; assay: MTT colorimetric assay, in vitro growth inhibition; assay type: cell-based, human
[10] = test system: Hs683 anaplastic oligodendroglioma cells; assay: MTT colorimetric assay, in vitro growth inhibition; assay type: cell-based, human
[11] = test system: U373 glioblastoma (GBM) cells; assay: MTT colorimetric assay, in vitro growth inhibition; assay type: cell-based, human; conditions: 72 h
B16F10 melanoma cells = assay: MTT colorimetric assay, in vitro growth inhibition; assay type: cell-based, mouse
[12] = test system: Cancer Cell Lines (A549, OE21, Hs683, U373, SKMEL, B16F10); assay: MTT colorimetric assay, mean over six cancer cell lines; assay type: cell-based; conditions: read-out: IC50 In Vitro Growth Inhibitory Values, Cancer Cell Lines, Mean ± SEM
[13] = test system: MCF-7 breast cancer cells; assay: Flow cytometry, annexin V / propidium iodide staining; assay type: cell-based, human; conditions: 1 μM for 72 hrs, positive control
[14] = test system: glioma cells, which display resistance to proapoptotic stimuli; conditions: 1 μM; cited from earlier work
[15] = read-out: In Vitro IC50 Growth Inhibitory Values, SKMEL, MTT, 72 h, concentrations of up to 10 μM
[16] = read-out: In Vitro IC50 Growth Inhibitory Values, A549, MTT, 72 h, concentrations of up to 10 μM
[17] = read-out: In Vitro IC50 Growth Inhibitory Values, OE21, MTT, 72 h, concentrations of up to 10 μM
[18] = read-out: In Vitro IC50 Growth Inhibitory Values, Hs683, MTT, 72 h, concentrations of up to 10 μM
[19] = read-out: In Vitro IC50 Growth Inhibitory Values, U373, MTT, concentrations of up to 10 μM
[20] = read-out: In Vitro IC50 Growth Inhibitory Values, B16F10, MTT, 72 h, concentrations of up to 10 μM

SMILES: O[C@H]1[C@H]2c3cc4c(cc3CN3CCC(=C[C@@H]1O)[C@H]23)OCO4 [compound 1, (1S,2S,12bS,12cS)-1,2-Diol,2,4,5,7,12b,12c-hexahydro-1H-[1,3]dioxolo[4,5-j]pyrrolo[3,2,1-de]phenanthridine]
IC50 [1]: > 100 µM
Therapeutic ratio ([2]; MTT IC50): > 15
Therapeutic ratio ([2]; MTT IC50, listed as Lycorine): at least 15
Therapeutic ratio ([2]; MTT IC50, listed as lycorine): 15
in vitro growth inhibitory activity based on global growth rate (GGR) (U373 GBM cells [3]): marked in vitro growth inhibitory activity
in vitro growth inhibitory activity based on global growth rate (GGR) (A549 NSCLC cells [4]): marked in vitro growth inhibitory activity
colony formation on soft agar (A549 NSCLC cells [5]): significantly impairs colony formation
levels of polymerized actin (U373 GBM cells [6]): markedly increased the levels of polymerized actin
pro-apoptotic effects (AV+ cells) (U373 GBM cells [7]; 5 μM or 50 μM): did not induce pro-apoptotic effects
non-apoptotic cell death (AV-/PI+ cells) (U373 GBM cells [7]; 50 μM): induced non-apoptotic cell death
toxicity (body weight, death) (healthy mice): no gross toxicity
CYP3A4 inhibitory activity (CYP3A4): no CYP3A4 inhibitory activity

SMILES: CC(=O)O[C@H]1[C@H]2c3cc4c(cc3CN3CCC(=C[C@@H]1OC(C)=O)[C@H]23)OCO4 [compound 3, (1S,2S,12bS,12cS)-1,2-Diol-2,4,5,7,12b,12c-hexahydro-1H-[1,3]dioxolo[4,5-j]pyrrolo[3,2,1-de]phenanthridine-1,2-diacetate]
IC50 (SKMEL-28 melanoma cells; [15]): > 10 µM

SMILES: CC(=O)O[C@H]1C=C2CCN3Cc4cc5c(cc4[C@H]([C@@H]1O)[C@@H]23)OCO5 [compound 5, (1S,2S,12bS,12cS)-1,2-Diol-2,4,5,7,12b,12c-hexahydro-1H-[1,3]dioxolo[4,5-j]pyrrolo[3,2,1-de]phenanthridine-2-acetate]
IC50 ([8]; Homo sapiens, A549, 72 h, read-out: IC50 In Vitro Growth Inhibitory Values): 47.6 ± 2.3 µM
IC50 ([9]; Homo sapiens, OE21, 72 h, read-out: IC50 In Vitro Growth Inhibitory Values): 77.4 ± 3.1 µM
IC50 ([10]; Homo sapiens, Hs 683, 72 h, read-out: IC50 In Vitro Growth Inhibitory Values): 43 ± 2 µM
IC50 ([11]; Homo sapiens, U373 MG, read-out: IC50 In Vitro Growth Inhibitory Values): 63.1 ± 4.1 µM
IC50 (B16F10 melanoma cells; Mus musculus, B16-F10, 72 h, read-out: IC50 In Vitro Growth Inhibitory Values): 37.1 ± 2.8 µM
IC50 [12]: 59.3 ± 8.2 µM
IC50 [1]: > 96.2 µM
Therapeutic ratio ([2]; MTT IC50): > 2

SMILES: O[C@H]1[C@H]2c3cc4c(cc3CN3CCC(=C[C@@H]1Cl)[C@H]23)OCO4 [compound 6, (1S,2S,12bS,12cS)-1-ol-2-Chloro-2,4,5,7,12b,12c-hexahydro-1H-[1,3]Dioxolo[4,5-j]pyrrolo[3,2,1-de]phenanthridine]
IC50 [1]: > 72.7 µM
Therapeutic ratio ([2]; MTT IC50): > 11

SMILES: CC(=O)O[C@H]1[C@H]2c3cc4c(cc3CN3CC[C@H](C[C@@H]1OC(C)=O)[C@H]23)OCO4 [compound 9, (1S,2S,3aR,12bS,12cR)-1,2-Diol-2,3,3a,4,5,7,12b,12c-octahydro-1H-[1,3]dioxolo[4,5-j]pyrrolo[3,2,1-de]phenanthridine diacetate]
IC50 [8, 16]: > 10 µM
IC50 [9, 17]: > 10 µM
IC50 [10, 18]: > 10 µM
IC50 [11, 19]: > 10 µM
IC50 (SKMEL-28 melanoma cells; [15]): > 10 µM
IC50 (B16F10 melanoma cells; [20]): > 10 µM

SMILES: CC(=O)O[C@H]1[C@H]2c3cc4c(cc3CN3CC[C@@H](C[C@@H]1OC(C)=O)[C@H]23)OCO4 [compound 11, (1α,2β,12β)-1,2-Diol-9,10-[methylenebis(oxy)]-galanthan-diacetate]
IC50 [8, 16]: > 10 µM
IC50 [9, 17]: > 10 µM
IC50 [10, 18]: > 10 µM
IC50 [11, 19]: > 10 µM
IC50 (SKMEL-28 melanoma cells; [15]): > 10 µM
IC50 (B16F10 melanoma cells; [20]): > 10 µM

SMILES: C1=C2CCN3Cc4cc5c(cc4[C@H]([C@@H]4O[C@H]14)[C@@H]23)OCO5 [compound 14, (1α,2α)-3,12-didehydro-1,2-epoxy-9,10-[methylenebis(oxy)]-galanthan]
IC50 ([12]; mean of six cancer cell lines): 5.3 ± 1.2 µM
IC50 ([1]; mean of three normal cell lines): 24.9 ± 8.2 µM
Therapeutic ratio ([2]; MTT IC50): 5

IC50 [12]: 9 ± 1.3 µM
SMILES: COc1cc2c(cc1O)[C@@H]1[C@H](O)[C@@H](O)C=C3CCN(C2)[C@H]31 [compound 18, (1S,2S,11bS,11cS)-1,2,10-triol-2,4,5,7,11b,11c-hexahydro-9-methoxy-1H-pyrrolo[3,2,1-de]phenanthridine]
IC50 [1]: 63.3 ± 7.3 µM
Therapeutic ratio ([2]; MTT IC50): 7

SMILES: c1cc2c3c(c1)-c1cc4c(cc1CN3CC2)OCO4 [compound 20, 4,5-dihydro-7H-[1,3]Dioxolo[4,5-j]pyrrolo[3,2,1-de]phenanthridine]
IC50 (SKMEL-28 melanoma cells; Homo sapiens, SK-MEL-28, 72 h, read-out: IC50 In Vitro Growth Inhibitory Values): 20.9 ± 1.2 µM
IC50 [12]: 11.6 ± 3.4 µM
Therapeutic ratio ([2]; MTT IC50): 2

SMILES: COC1=C[C@@H]2CCN3Cc4cc5c(cc4[C@@H]([C@H]23)[C@@H]1O)OCO5 [compound 22, (1S,3aS,12bS,12cS)-1-ol-2-methoxy-3a,4,5,7,12b,12c-hexahydro-1H-[1,3]Dioxolo[4,5-j]pyrrolo[3,2,1-de]phenanthridine]
IC50 [1]: > 99.2 µM
Therapeutic ratio ([2]; MTT IC50): > 13

SMILES: O=C1N[C@@H]2C(=C[C@H](O)[C@@H](O)[C@H]2O)c2cc3c(c(O)c21)OCO3 [narciclasine]
pro-apoptotic effects (AV/PI staining) [13]: induced significant pro-apoptotic effects
apoptosis induction [14]: unable to induce apoptosis
CYP3A4 inhibitory activity (CYP3A4): does
